According to ChEMBL document CHEMBL1145348, “Synthesis and biochemical evaluation of a range of potent benzyl imidazole-based compounds as potential inhibitors of the enzyme complex 17alpha-hydroxylase/17,20-lyase (P450(17alpha))” (Bioorg Med Chem Lett, 2006):

Legend:
[1] = target: T1, Steroid 17-alpha-hydroxylase/17,20 lyase (Rattus norvegicus, UniProt P11715); assay: Inhibition of rat microsomal 17-alpha-hydroxylase component of P450-17alpha
T1 sequence (P11715 whole entry): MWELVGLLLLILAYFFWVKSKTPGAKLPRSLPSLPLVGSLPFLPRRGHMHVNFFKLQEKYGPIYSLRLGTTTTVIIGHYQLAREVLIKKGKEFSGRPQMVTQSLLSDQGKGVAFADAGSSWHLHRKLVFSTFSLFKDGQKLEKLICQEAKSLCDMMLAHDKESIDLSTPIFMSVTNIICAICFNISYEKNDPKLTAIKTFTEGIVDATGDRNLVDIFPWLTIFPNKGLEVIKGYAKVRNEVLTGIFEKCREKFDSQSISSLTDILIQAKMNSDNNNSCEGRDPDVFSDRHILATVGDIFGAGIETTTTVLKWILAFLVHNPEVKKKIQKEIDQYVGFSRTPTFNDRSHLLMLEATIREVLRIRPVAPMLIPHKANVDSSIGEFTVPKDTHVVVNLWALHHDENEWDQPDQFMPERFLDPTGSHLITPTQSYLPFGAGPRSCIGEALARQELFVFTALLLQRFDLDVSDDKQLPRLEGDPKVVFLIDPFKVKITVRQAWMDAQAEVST
Method in brief: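 Microsomal enzyme (final 0.16 mg/mL) preincubated mixture at 37 °C, 15 min reaction in 50 mM sodium phosphate pH 7.4 with NADPH generating system and radiolabelled progesterone (1.5 μM); inhibitor in ethanol. Ether extraction, TLC (DCM/ethyl acetate 7:3) with carrier steroids, ³H counting against uninhibited controls. IC50 from ≥5 concentrations in triplicate by linear regression of inhibition versus log[I].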

[2] = target: T1, Steroid 17-alpha-hydroxylase/17,20 lyase; assay: Inhibition of rat microsomal 17,20-lyase component of P450-17alpha
Method in brief: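 Rat testicular microsomes (final 0.23 mg/mL protein) incubated at 37 °C for 30 min in 50 mM sodium phosphate pH 7.4 with NADPH generating system and radiolabelled 17α-hydroxyprogesterone (1 μM), inhibitor added in ethanol. Ether extraction, TLC (DCM/ethyl acetate 4:1) with carrier steroids, ³H scintillation counting versus no-inhibitor controls. IC50 from five or more concentrations in triplicate, linear regression of inhibition versus log[I].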

| Compound | IC50 [1] [µM] | IC50 [2] [µM] |
| --- | --- | --- |
| O=[N+]([O-])c1ccc(Cn2ccnc2)cc1 | 25.4 | 7.17 |
| Oc1ccc(Cn2ccnc2)cc1 | 72.1 | 8.22 |
| Clc1cc(Cl)cc(Cn2ccnc2)c1 | 22.6 | 3.34 |
| Brc1ccc(Cn2ccnc2)cc1 | 53.4 | 6.76 |
| Brc1cc(Br)cc(Cn2ccnc2)c1 | 25.9 | 3.16 |
| Cc1ccc(Cn2ccnc2)cc1 | 50.6 | 8.81 |
| FC(F)(F)c1cc(Cn2ccnc2)cc(C(F)(F)F)c1 | 245 | 19.5 |
| N#Cc1ccc(Cn2ccnc2)cc1 | 40.3 | 7.67 |
| Fc1ccc(Cn2ccnc2)cc1F | 70.7 | 9.6 |
| Fc1ccc(Cn2ccnc2)cc1 | 86.6 | 18.4 |
| Clc1ccc(Cn2ccnc2)cc1Cl | 12.2 | 2.07 |
| Ic1ccc(Cn2ccnc2)cc1 | 10.1 | 1.58 |
| Clc1ccc(Cn2ccnc2)cc1 | 31.6 | 2.81 |
| Fc1cc(F)cc(Cn2ccnc2)c1 | 83.1 | 11.8 |
| c1ccc(Cn2ccnc2)cc1 [BENZYLIMIDAZOLE] | 215 | 39.1 |
| CC(=O)N1CCN(c2ccc(OCC3COC(Cn4ccnc4)(c4ccc(Cl)cc4Cl)O3)cc2)CC1 (configuration not stated) [KETOCONAZOLE] | 3.76 | 1.66 |
